Assay [1] deals with Canis familiaris. Description: Ex vivo TXA2 ([…]) antagonist activity was determined for U-46,619 induced aggregation (dose ratio) after 24 hr of oral dosing (10 mg/kg) in the dog. Format: functional, Canis lupus familiaris. Summed up: (§1)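 Dogs (n = 4) dosed orally, blood sampled at 2, 5, 8 and 24 h. Platelet-rich plasma aggregated with U46619 plus a predetermined threshold ADP concentration (about 0.4–1.2 × 10^-6 M), compared before vs after dosing to give a U46619 dose ratio. ">" marks the maximum achievable ratio at top U46619 (1 × 10^-4 M).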

The subject of assay [2] is Canis familiaris. As to the kind of experiment: Ex vivo TXA2 ([…]) antagonist activity was determined for U-46,619 induced aggregation (dose ratio) after 24 hr of oral dosing (1 mg/kg) in the dog. Format: functional, Canis lupus familiaris. A digest of the protocol:
as §1

For assay [3], the system named is Canis familiaris. As to the kind of experiment: Ex vivo TXA2 ([…]) antagonist activity was determined for U-46,619 induced aggregation (dose ratio) after 2 hr of oral dosing (10 mg/kg) in the dog. The format is functional, Canis lupus familiaris. A digest of the protocol:
as §1

The subject of assay [4] is Canis familiaris. As to the kind of experiment: Ex vivo TXA2 ([…]) antagonist activity was determined for U-46,619 induced aggregation (dose ratio) after 2 hr of oral dosing (3 mg/kg) in the dog. Format: functional, Canis lupus familiaris. Summed up: as §1
Assay [5] has as its system Canis familiaris. As to the kind of experiment: Ex vivo TXA2 ([…]) antagonist activity was determined for U-46,619 induced aggregation (dose ratio) after 8 hr of oral dosing (10 mg/kg) in the dog. The format is functional, Canis lupus familiaris. A digest of the protocol:
as §1

Assay [6] has as its system Canis familiaris. Description: Ex vivo TXA2 ([…]) antagonist activity was determined for U-46,619 induced aggregation (dose ratio) after 8 hr of oral dosing (3 mg/kg) in the dog. The format is functional, Canis lupus familiaris. Summed up: as §1
For assay [7], the system named is Rattus norvegicus. Description: Ex vivo […] (TXA2 synthase) inhibitory activity after 1 hr of oral dosing (5 mg/kg) in the rat. The format is functional. A digest of the protocol:
(§2)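 Rats (n = 6) gavaged, anesthetized, aortic blood taken at 1, 3 or 5 h after dosing. A blood aliquot was challenged with collagen and TXB2 measured by radioimmunoassay; expressed as % inhibition of TXA2 synthase (±SEM).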

Assay [8] has as its system Rattus norvegicus. As to the kind of experiment: Ex vivo […] (TXA2 synthase) inhibitory activity after 3 hr of oral dosing (1 mg/kg) in the rat. The format is functional. A digest of the protocol:
as §2

Assay [9] relates to Rattus norvegicus. As to the kind of experiment: Ex vivo […] (TXA2 synthase) inhibitory activity after 3 hr of oral dosing (5 mg/kg) in the rat. The format is functional. A digest of the protocol: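 Conscious rats (n = 6) were gavaged with compound, then anesthetized, and blood was drawn from the abdominal aorta at 1, 3 and 5 h after dosing. A blood aliquot was stimulated with collagen and the TXB2 formed was measured by radioimmunoassay. Results are expressed as % inhibition of TXA2 synthase activity (±SEM).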

The test system of assay [10] is Rattus norvegicus. As to the kind of experiment: Ex vivo […] (TXA2 synthase) inhibitory activity after 5 hr of oral dosing (10 mg/kg) in the rat. Format: functional. A digest of the protocol: as §2
Assay [11] concerns Rattus norvegicus. Description: Ex vivo […] (TXA2 synthase) inhibitory activity after 5 hr of oral dosing (5 mg/kg) in the rat. The format is functional. Summed up: as §2
Assay [12] deals with Rattus norvegicus. As to the kind of experiment: Ex vivo […] (TXA2 synthase) inhibitory activity after 1 hr of oral dosing (10 mg/kg) in the rat. Format: functional. A digest of the protocol:
as §2

Assay [13] concerns Rattus norvegicus. As to the kind of experiment: Ex vivo […] (TXA2 synthase) inhibitory activity after 1 hr of oral dosing (3 mg/kg) in the rat. The format is functional. Summed up:
as §2

Assay [14] concerns Rattus norvegicus. Description: Ex vivo TXA2 ([…]) antagonist activity was determined for U-46,619 induced aggregation (dose ratio) after 1 hr of oral dosing (1 mg/kg) in the rat. Format: functional. A digest of the protocol: (§3)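 Conscious rats (n = 6) dosed by oral gavage, then anesthetized and bled from the abdominal aorta at 1, 3 or 5 h. Platelet-rich plasma aggregated with U46619 before and after dosing to give a U46619 dose ratio. ">" values mark the maximum dose ratio achievable at the top U46619 concentration (1 × 10^-4 M).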

The subject of assay [15] is Rattus norvegicus. Description: Ex vivo TXA2 ([…]) antagonist activity was determined for U-46,619 induced aggregation (dose ratio) after 3 hr of oral dosing (5 mg/kg) in the rat. Format: functional. A digest of the protocol: as §3
Assay [16] relates to Rattus norvegicus. Description: Ex vivo TXA2 ([…]) antagonist activity was determined for U-46,619 induced aggregation (dose ratio) after 5 hr of oral dosing (10 mg/kg) in the rat. Format: functional. Summed up: as §3
The test system of assay [17] is Rattus norvegicus. Description: Ex vivo TXA2 ([…]) antagonist activity was determined for U-46,619 induced aggregation (dose ratio) after 3 hr of oral dosing (3 mg/kg) in the rat. Format: functional. A digest of the protocol:
as §3

`Cc1ccc(OC(C)(C)C2OCC(C/C=C\CCC(=O)O)C(c3cccnc3)O2)c([N+](=O)[O-])c1` (stereo in doubt; 7x): the Antagonist activity with Canis familiaris [1] is recorded as >522; in the assay on Canis familiaris [2], >1.4; in the assay on Canis familiaris [3], >522; in the assay on Canis familiaris [4] it was >321; in the assay with Canis familiaris [5], >522; in the assay with Canis familiaris [6], >321. Also, the Antagonist activity in the assay with Rattus norvegicus [14] is on record as >21; in the assay on Rattus norvegicus [15], >59; in the assay with Rattus norvegicus [16], >92; in the assay on Rattus norvegicus [17], >23. The Inhibition (as a rule, the drop in the measured response relative to a control, in per cent) with Rattus norvegicus [7] is 92.9%; with Rattus norvegicus [8], 38.8%; in the assay with Rattus norvegicus [9], 89.2%; with Rattus norvegicus [10] it was 89%; with Rattus norvegicus [11], 79.3%; in the assay with Rattus norvegicus [12], 95.6%. Besides, the Inhibition with Rattus norvegicus [13] worked out at 90.8%.

(Values after ChEMBL document CHEMBL1128245, “Dual-acting thromboxane receptor antagonist/synthase inhibitors: synthesis and biological properties of [2-substituted-4-(3-pyridyl)-1,3-dioxan-5-yl] alkenoic acids” (J Med Chem, 1995).)
